Measurements taken from ChEMBL document CHEMBL1132696, “Design of antineoplastic agents based on the "2-phenylnaphthalene-type" structural pattern. 4. Synthesis and biological activity of 2-chloro-3-(substituted phenoxy)-1, 4-naphthoquinones and related 5,8-dihydroxy-1,4-naphthoquinones” (J Med Chem, 1999).

Columns and labels:
HL-60 = assay: Cytotoxicity in HL-60 (human leukemia) cell line.; assay type: functional, cell-based
[1] = biological target: DNA topoisomerase II (Homo sapiens) (UniProt P11388+Q02880); assay: Relative activity to induce mammalian DNA topoisomerase II-mediated DNA cleavage; assay type: functional
SCLC = assay: Cytotoxicity in SCLC (human lung carcinoma) cell line.; assay type: functional, cell-based
NCI = assay: Complete inhibition of cell growth of 60-human tumor cell line detected by National Cancer Institute.; assay type: functional, cell-based; details: read-out: Log IC50 (converted)
Summary of the method: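 National Cancer Institute preclinical 60 human tumour cell line drug discovery screen. Read-out is the log IC₅₀ (M) at which complete inhibition of cell growth is detected in at least one cell line. Scored qualitatively: +++ at -7.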

Activity [1]	Compound	IC50 (HL-60)	IC50 (SCLC)	concentration for complete growth inhibition (NCI)
2	COc1cc(OC)c2c3c(oc2c1)C(=O)c1c(OC)ccc(OC)c1C3=O	128000 nM	> 10000 nM	10000 nM
2	COc1ccc2c3c(oc2c1)C(=O)c1c(OC)ccc(OC)c1C3=O	14500 nM	1000 nM	
800	COc1cccc(OC2=C(Cl)C(=O)c3c(O)ccc(O)c3C2=O)c1	200 nM	500 nM	1000 nM
	O=C1C=CC(=O)c2c(O)c(Cl)c(Cl)c(O)c21	49 nM	300 nM	
100	O=C1C(Cl)=C(Oc2cccc(O)c2)C(=O)c2c(O)ccc(O)c21	160 nM	450 nM	1000 nM
500	O=C1C=CC(=O)c2c(O)c(Oc3ccccc3)c(Oc3ccccc3)c(O)c21	130 nM	100 nM	100 nM
50	COc1cc(OC)cc(OC2=C(Cl)C(=O)c3c(O)ccc(O)c3C2=O)c1	70 nM	750 nM	1000 nM
4000	O=C1C=CC(=O)c2c(O)c(Oc3ccccc3)c(Cl)c(O)c21	220 nM	250 nM	100 nM
20	COc1cccc(OC2=C(Cl)C(=O)c3c(OC)ccc(OC)c3C2=O)c1	440 nM	2000 nM	1000 nM
200	COc1ccc(OC)c2c1C(=O)C(Cl)=C(Cl)C2=O	220 nM	1000 nM	
> 100000	O=C1c2ccccc2C(=O)c2c1oc1cc(O)cc(O)c21		1030 nM	1000 nM
0	COc1cccc(OC2=C(Oc3cccc(OC)c3)C(=O)c3c(OC)ccc(OC)c3C2=O)c1	160 nM	1000 nM	100 nM
200	O=C1C(Cl)=C(Oc2cc(O)cc(O)c2)C(=O)c2c(O)ccc(O)c21	250 nM	500 nM	1000 nM
200	COc1cccc(OC2=C(Cl)C(=O)c3c(OC(C)=O)ccc(OC(C)=O)c3C2=O)c1	200 nM	5000 nM	1000 nM
2000	O=C1c2oc3cc(O)cc(O)c3c2C(=O)c2c(O)ccc(O)c21	390 nM	1500 nM	100 nM
50	COc1cc(OC)cc(OC2=C(Cl)C(=O)c3c(OC(C)=O)ccc(OC(C)=O)c3C2=O)c1	500 nM	1100 nM	1000 nM
0.5	Cc1ccc[n+](C2=C([O-])C(=O)c3c(O)ccc(O)c3C2=O)c1	30000 nM	> 10000 nM	
10	COc1c(Cl)c(Cl)c(OC)c2c1C(=O)C=CC2=O	1000 nM	750 nM	
100	COc1cc(OC)cc(OC2=C(Cl)C(=O)c3c(OC)ccc(OC)c3C2=O)c1	120 nM	2000 nM	1000 nM
10	COc1ccc(OC)c2c1C(=O)C(Cl)=C(Oc1cccc(O)c1)C2=O	67 nM	300 nM	1000 nM
